Data as given in ChEMBL document CHEMBL4229462, “Design and synthesis of novel anti-hyperalgesic agents based on 6-prenylnaringenin as the T-type calcium channel blockers” (Bioorg Med Chem, 2018).
Calls of active or inactive are those of the source.

Experiments:
[1] = target: T1, Voltage-dependent T-type calcium channel subunit alpha-1H (Homo sapiens, UniProt O95180); test: Inhibition of human CaV3.2 expressed in HEK293 cells assessed as suppression of T-current amplitude by measuring remaining activity at 3 uM after 10 mins by whole cell patch clamp method relative to control; assay type: cell-based
Procedure, shortened: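 HEK293 cells stably expressing human Cav3.2 were recorded by whole-cell patch clamp, holding at −90 mV with a 30 mV test pulse evoking Ba²⁺ currents. Remaining T-current after 3 μM compound is given as % of control; some entries were measured at 1 μM.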

[2] = target: T1, Voltage-dependent T-type calcium channel subunit alpha-1H; test: Inhibition of human CaV3.2 expressed in HEK293 cells assessed as suppression of T-current amplitude after 10 mins by whole cell patch clamp method; assay type: cell-based
Procedure, shortened: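 Whole-cell patch clamp was done on HEK293 cells stably expressing human Cav3.2. Membrane was held at −90 mV and Ba²⁺ currents were evoked by a 30 mV test pulse. IC50 was derived from T-current suppression.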

[3] = Inhibition of T-type calcium channel in human Jurkat cells assessed as suppression of thapsigargin-induced intracellular calcium flux after 1 hr by indo-1 dye-based spectrofluorometric method; assay type: cell-based
Mus musculus [4] = test: Antihyperalgesic activity in ddY mouse assessed as suppression of partial sciatic nerve ligation-induced mechanical allodynia at 10 mg/kg, ip administered 7 days by Von Frey test; assay type: functional, organism-based
Procedure, shortened: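 Male ddY mice (18–25 g) had the right sciatic nerve partially ligated under isoflurane and were tested one week later. Dosing was i.p. as a suspension in 0.5% carboxymethyl cellulose sodium, with vehicle-treated sham and PSNL groups. Ipsilateral hindpaw threshold was measured by von Frey up-down method before ligation and 0–90 min after injection. Data are mean with S.E.M. (5–11 mice), analysed non-parametrically.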

Mus musculus [5] = test: Antihyperalgesic activity in ddY mouse assessed as suppression of partial sciatic nerve ligation-induced mechanical allodynia at 20 mg/kg, ip administered 7 days by Von Frey test; assay type: functional, organism-based
Procedure, shortened: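 Male ddY mice (18–25 g) had the right sciatic nerve partially ligated under isoflurane and were tested 7 days later. Compound was suspended in 0.5% CMC-Na and given i.p. Ipsilateral hindpaw threshold was measured by von Frey up-down method before ligation and over 0–90 min post-dose. Data are mean ± S.E.M. (5–11 mice) with non-parametric statistics.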

[6] = Inhibition of T-type calcium channel (unknown origin); parameters: species or system Homo sapiens
[7] = target: Voltage-dependent T-type calcium channel subunit alpha-1G (Homo sapiens, UniProt O43497); test: Inhibition of human CaV3.1 expressed in HEK293 cells assessed as suppression of T-current after 10 mins by whole cell patch clamp method; assay type: cell-based
Voltage-dependent T-type calcium channel subunit alpha-1G, sequence (O43497 whole entry): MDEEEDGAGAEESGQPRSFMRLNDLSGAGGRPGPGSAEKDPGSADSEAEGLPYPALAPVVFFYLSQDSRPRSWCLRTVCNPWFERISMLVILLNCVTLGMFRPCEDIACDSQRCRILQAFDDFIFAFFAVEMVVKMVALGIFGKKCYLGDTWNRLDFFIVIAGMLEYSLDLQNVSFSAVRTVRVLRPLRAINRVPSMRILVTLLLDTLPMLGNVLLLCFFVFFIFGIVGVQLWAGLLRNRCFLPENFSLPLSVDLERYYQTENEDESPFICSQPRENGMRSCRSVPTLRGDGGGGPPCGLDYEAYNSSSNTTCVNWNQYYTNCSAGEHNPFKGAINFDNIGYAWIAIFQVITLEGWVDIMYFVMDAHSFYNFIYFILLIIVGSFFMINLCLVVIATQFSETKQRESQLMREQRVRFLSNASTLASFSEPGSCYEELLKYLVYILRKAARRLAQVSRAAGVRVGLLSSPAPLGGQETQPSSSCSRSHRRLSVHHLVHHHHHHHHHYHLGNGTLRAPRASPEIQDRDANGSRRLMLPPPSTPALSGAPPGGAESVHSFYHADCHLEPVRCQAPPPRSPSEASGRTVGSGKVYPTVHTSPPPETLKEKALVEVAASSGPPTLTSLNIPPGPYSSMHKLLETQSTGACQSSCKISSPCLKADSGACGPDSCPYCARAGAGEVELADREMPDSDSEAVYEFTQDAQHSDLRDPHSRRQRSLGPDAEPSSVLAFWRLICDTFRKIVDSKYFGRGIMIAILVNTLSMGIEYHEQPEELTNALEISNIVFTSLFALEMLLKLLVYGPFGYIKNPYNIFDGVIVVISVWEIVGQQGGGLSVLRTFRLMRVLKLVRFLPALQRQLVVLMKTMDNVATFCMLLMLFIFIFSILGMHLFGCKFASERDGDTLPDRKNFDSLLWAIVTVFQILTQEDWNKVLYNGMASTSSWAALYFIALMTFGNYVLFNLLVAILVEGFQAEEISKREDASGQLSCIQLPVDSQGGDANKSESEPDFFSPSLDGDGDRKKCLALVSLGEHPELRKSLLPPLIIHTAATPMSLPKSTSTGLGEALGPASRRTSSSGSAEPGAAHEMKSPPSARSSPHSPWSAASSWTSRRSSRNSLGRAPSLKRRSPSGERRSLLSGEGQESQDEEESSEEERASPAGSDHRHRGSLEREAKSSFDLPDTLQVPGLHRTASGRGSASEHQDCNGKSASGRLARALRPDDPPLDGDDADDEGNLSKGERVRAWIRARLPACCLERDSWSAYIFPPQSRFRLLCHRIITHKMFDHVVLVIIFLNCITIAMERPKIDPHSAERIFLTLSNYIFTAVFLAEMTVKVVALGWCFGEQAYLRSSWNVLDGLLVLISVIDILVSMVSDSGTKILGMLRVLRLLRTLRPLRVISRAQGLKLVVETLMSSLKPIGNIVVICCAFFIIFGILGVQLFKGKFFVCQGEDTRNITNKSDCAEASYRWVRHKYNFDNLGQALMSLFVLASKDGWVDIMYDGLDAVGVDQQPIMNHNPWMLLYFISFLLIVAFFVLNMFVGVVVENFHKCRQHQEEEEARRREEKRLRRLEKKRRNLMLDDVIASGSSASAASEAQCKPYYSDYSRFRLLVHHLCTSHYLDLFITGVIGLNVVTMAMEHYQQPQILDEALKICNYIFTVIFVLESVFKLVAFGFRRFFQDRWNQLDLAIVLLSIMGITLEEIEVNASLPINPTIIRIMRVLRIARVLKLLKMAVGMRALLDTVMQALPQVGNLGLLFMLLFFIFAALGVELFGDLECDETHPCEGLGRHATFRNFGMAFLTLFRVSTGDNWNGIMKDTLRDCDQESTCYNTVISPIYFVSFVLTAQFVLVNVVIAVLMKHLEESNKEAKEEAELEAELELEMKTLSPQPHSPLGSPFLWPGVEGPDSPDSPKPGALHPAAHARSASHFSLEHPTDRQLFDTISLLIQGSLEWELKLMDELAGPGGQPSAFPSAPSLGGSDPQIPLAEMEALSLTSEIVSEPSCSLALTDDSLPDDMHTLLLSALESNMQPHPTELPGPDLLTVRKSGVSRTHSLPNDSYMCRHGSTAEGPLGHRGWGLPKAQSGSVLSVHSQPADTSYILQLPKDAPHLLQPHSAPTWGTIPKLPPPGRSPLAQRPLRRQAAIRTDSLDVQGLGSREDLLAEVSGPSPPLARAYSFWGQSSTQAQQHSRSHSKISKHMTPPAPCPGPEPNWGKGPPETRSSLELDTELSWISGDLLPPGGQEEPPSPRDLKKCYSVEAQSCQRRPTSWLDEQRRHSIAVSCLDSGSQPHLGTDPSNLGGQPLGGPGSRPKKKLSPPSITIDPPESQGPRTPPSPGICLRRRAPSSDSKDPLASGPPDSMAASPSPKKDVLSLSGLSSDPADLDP

T1 sequence (O95180 whole entry): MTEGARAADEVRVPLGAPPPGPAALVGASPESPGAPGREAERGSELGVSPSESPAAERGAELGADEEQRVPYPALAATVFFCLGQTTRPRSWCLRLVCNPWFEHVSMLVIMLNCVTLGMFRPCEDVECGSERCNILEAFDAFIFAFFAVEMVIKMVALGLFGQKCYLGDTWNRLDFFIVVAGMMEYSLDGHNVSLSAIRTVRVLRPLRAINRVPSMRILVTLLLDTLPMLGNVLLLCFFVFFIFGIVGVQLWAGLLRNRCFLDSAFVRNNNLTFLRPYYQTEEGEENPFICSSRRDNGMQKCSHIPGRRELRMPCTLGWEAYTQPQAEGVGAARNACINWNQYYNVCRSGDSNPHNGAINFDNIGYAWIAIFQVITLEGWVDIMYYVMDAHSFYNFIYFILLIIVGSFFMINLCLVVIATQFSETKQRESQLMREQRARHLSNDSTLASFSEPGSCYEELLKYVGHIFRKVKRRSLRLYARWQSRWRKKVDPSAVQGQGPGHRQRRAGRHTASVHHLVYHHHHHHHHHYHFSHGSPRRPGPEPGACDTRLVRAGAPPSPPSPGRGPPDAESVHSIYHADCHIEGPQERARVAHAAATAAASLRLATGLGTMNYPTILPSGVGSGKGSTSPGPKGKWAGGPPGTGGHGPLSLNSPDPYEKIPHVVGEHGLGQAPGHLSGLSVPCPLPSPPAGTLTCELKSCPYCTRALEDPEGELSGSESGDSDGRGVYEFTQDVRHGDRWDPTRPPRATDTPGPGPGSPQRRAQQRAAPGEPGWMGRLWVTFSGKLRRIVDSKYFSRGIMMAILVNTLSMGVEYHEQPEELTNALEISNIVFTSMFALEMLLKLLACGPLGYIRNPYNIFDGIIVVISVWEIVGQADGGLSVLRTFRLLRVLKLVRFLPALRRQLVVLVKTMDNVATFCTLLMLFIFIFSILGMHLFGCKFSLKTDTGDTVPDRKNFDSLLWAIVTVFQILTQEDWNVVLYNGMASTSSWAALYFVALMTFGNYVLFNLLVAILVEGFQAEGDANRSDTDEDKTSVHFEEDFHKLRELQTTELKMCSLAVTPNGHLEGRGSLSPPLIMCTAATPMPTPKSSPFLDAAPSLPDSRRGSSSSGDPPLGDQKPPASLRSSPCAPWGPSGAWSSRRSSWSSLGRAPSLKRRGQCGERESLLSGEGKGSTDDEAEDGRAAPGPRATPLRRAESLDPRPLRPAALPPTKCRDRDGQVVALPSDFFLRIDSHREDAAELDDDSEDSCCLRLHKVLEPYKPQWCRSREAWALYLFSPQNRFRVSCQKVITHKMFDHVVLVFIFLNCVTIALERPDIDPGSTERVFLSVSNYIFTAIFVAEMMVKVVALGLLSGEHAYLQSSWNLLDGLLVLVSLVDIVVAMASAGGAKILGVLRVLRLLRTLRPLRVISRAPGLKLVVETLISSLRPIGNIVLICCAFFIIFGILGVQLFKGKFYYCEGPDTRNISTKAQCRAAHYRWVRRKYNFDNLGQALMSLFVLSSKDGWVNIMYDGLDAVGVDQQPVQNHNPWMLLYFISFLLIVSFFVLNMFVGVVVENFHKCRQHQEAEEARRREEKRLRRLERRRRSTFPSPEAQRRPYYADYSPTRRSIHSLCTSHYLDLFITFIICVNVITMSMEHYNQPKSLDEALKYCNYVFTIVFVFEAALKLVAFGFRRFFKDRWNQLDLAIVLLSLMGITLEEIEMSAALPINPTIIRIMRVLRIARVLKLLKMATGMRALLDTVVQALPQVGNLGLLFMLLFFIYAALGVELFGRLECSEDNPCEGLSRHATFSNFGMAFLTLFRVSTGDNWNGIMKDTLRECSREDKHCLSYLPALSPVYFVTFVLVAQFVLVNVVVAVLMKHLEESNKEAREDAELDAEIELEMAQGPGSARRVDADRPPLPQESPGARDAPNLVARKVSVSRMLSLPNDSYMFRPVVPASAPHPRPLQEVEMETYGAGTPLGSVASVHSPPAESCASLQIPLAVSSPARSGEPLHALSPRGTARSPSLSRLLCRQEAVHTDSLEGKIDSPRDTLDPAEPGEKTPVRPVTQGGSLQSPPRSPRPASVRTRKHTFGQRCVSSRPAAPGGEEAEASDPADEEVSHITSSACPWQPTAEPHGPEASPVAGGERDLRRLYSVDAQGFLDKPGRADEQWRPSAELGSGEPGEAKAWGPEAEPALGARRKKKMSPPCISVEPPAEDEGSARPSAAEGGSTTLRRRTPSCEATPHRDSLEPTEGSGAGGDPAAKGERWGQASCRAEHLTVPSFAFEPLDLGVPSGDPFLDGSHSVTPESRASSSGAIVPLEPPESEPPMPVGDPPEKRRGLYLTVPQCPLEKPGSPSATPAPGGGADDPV

| Structure (SMILES) | Activity [1] [%] | other results |
| --- | --- | --- |
| CC(C)=CCc1ccc2c(c1O)C(=O)CC(c1ccc(Cl)cc1)O2 (configuration not stated) | 78.5 | – |
| C=CCc1c(O)cc2c(c1O)C(=O)CC(c1ccc(OC)cc1)O2 (configuration not stated) | 50.8 | – |
| CCC(=CCc1c(O)cc2c(c1O)C(=O)CC(c1ccc(O)cc1)O2)CC (configuration not stated) | 22.2 | IC50 [2]: 260 nM |
| CC(C)=CCc1c(O)cc2c(c1O)C(=O)CC(c1c(O)cccc1O)O2 (configuration not stated) | 10.3 | – |
| CC(C)=CCc1c(O)cc2c(c1O)C(=O)CC(c1ccccc1)O2 (configuration not stated) | 72.6 | – |
| CCC(CC)CCc1c(O)cc2c(c1O)C(=O)CC(c1ccc(O)cc1)O2 (configuration not stated) | 10.1 | – |
| C=CCc1ccc2c(c1O)C(=O)CC(c1ccc(OC)cc1)O2 (configuration not stated) | 59 | – |
| C=CCc1c(O)cc2c(c1O)C(=O)CC(c1ccccc1)O2 (configuration not stated) | 70.1 | – |
| COCC(=O)O[C@]1(CCN(C)CCCc2nc3ccccc3[nH]2)CCc2cc(F)ccc2[C@@H]1C(C)C [MIBEFRADIL] | – | IC50 [3]: 1000 nM |
| O=C1CC(c2ccc(O)cc2)Oc2cc(O)c(CC=C3CCCC3)c(O)c21 (configuration not stated) | 1.44 | IC50 [2]: 460 nM |
| CCC(=CCc1c(O)cc2c(c1O)C(=O)CC(c1ccccc1O)O2)CC (configuration not stated) | 0.33 | Activity (Mus musculus [4]): Active; IC50 [2]: 390 nM; Activity (Mus musculus [5]): Active |
| CCC1(C)CC(=O)NC1=O (configuration not stated) [ETHOSUXIMIDE] | – | IC50 [6]: 600000 nM |
| CC(C)=CCc1c(O)cc2c(c1O)C(=O)CC(c1ccc(Cl)cc1)O2 (configuration not stated) | 59.7 | – |
| C=CCc1ccc2c(c1O)C(=O)CC(c1ccc(OCC)cc1)O2 (configuration not stated) | 65.2 | – |
| C=CCc1c(O)cc2c(c1O)C(=O)CC(c1ccc(O)c(O)c1)O2 (configuration not stated) | 86.7 | – |
| CCCC(=CCc1c(O)cc2c(c1O)C(=O)CC(c1ccc(O)cc1)O2)CCC (configuration not stated) | 36.8 | – |
| CC(C)=CCc1c(O)cc2c(c1O)C(=O)CC(c1ccc(O)c(O)c1)O2 (configuration not stated) | 14.7 | – |
| C=CCc1c(O)cc2c(c1O)C(=O)CC(c1cccc(O)c1)O2 (configuration not stated) | 76.8 | – |
| CC(C)=CCc1c(O)cc(O)c2c1O[C@H](c1ccc(O)cc1)CC2=O | – | IC50 [2]: 1000 nM; IC50 [7]: 1000 nM |
| C=CCc1c(O)cc2c(c1O)C(=O)CC(c1cc(O)cc(O)c1)O2 (configuration not stated) | 74.8 | – |
| C=CCc1ccc2c(c1O)C(=O)CC(c1ccccc1O)O2 (configuration not stated) | 32 | – |

| Structure (SMILES) | Activity [1] [%] | other results |
| --- | --- | --- |
| CC(C)=CCc1ccc2c(c1O)C(=O)CC(c1ccccc1O)O2 (configuration not stated) | 3.77 | IC50 [2]: 1250 nM |
| CC(C)=CCc1ccc2c(c1O)C(=O)CC(c1ccccc1)O2 (configuration not stated) | 100 | – |
| C=CCc1ccc2c(c1O)C(=O)CC(c1ccc(Cl)cc1)O2 (configuration not stated) | 35.9 | – |
| CC(C)=CCc1c(O)cc2c(c1O)C(=O)CC(c1ccccc1O)O2 (configuration not stated) | 2.04 | IC50 [2]: 640 nM |
| C=CCc1c(O)cc2c(c1O)C(=O)CC(c1ccccc1O)O2 (configuration not stated) | 63 | – |
| CC(C)=CCc1c(O)cc2c(c1O)C(=O)CC(c1cc(O)cc(O)c1)O2 (configuration not stated) | 80.9 | – |
| O=C1CC(c2ccc(O)cc2)Oc2cc(O)c(CCC3CCCC3)c(O)c21 (configuration not stated) | 5.42 | IC50 [2]: 500 nM |
| CC(C)=CCc1ccc2c(c1O)C(=O)CC(c1ccc(C)cc1)O2 (configuration not stated) | 103 | – |
| C=CCc1ccc2c(c1O)C(=O)CC(c1ccc(C)cc1)O2 (configuration not stated) | 72.7 | – |
| CC(C)CCc1c(O)cc2c(c1O)C(=O)CC(c1ccc(O)cc1)O2 (configuration not stated) | 1.69 | IC50 [2]: 480 nM |
| CC(C)=CCc1c(O)cc2c(c1O)C(=O)CC(c1cccc(O)c1)O2 (configuration not stated) | 2.09 | IC50 [2]: 1020 nM |
| CCC(=CCc1ccc2c(c1O)C(=O)CC(c1ccccc1O)O2)CC (configuration not stated) | 16.1 | – |
| C=CCc1c(O)cc2c(c1O)C(=O)CC(c1ccc(Cl)cc1)O2 (configuration not stated) | 51.9 | – |
| COc1ccc(C2CC(=O)c3c(cc(O)c(CC=C(C)C)c3O)O2)cc1 (configuration not stated) | 47.6 | – |
| COc1ccc(C2CC(=O)c3c(ccc(CC=C(C)C)c3O)O2)cc1 (configuration not stated) | 81.9 | – |
| C=CCc1c(O)cc2c(c1O)C(=O)CC(c1cccc(O)c1O)O2 (configuration not stated) | 83.8 | – |
| CCOc1ccc(C2CC(=O)c3c(ccc(CC=C(CC)CC)c3O)O2)cc1 (configuration not stated) | 57.8 | – |
| C=C(C)[C@H](CC=C(C)C)Cc1c(O)cc(O)c2c1O[C@H](c1ccc(O)cc1O)CC2=O [SOPHORAFLAVANONE G] | – | IC50 [2]: 1000 nM; IC50 [7]: 1000 nM |
| C=CCc1ccc2c(c1O)C(=O)CC(c1ccccc1)O2 (configuration not stated) | 90.1 | – |
| CC(C)=CCc1c(O)cc2c(c1O)C(=O)CC(c1ccc(O)cc1)O2 (racemic) | 12.8 | Activity (Mus musculus [4]): inactive; IC50 [2]: 1000 nM; IC50 [7]: 1000 nM |
| CC(C)=CCc1c(O)cc2c(c1O)C(=O)CC(c1cccc(O)c1O)O2 (configuration not stated) | 67.1 | – |
